# DDE Tn6 FP inh: disrupts Tn6 cyclic peptide binding to fibrin D-Dimer-E complex; Fibrin DD(E) TRITC-Tn6 fluorescence polarization displacement; AID 720509; P02675; inhibition, % at 8.3 µM; 370,000 tested, 0.21% active;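 active = inhibition above a per-campaign cutoff: mean of compounds within control limits plus 3 SD, cut at about 15% in these data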;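 note: 0% = median of all compound wells on the plate and 100% = blocking peptide control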
# Target sequence (P02675 whole entry, looked up): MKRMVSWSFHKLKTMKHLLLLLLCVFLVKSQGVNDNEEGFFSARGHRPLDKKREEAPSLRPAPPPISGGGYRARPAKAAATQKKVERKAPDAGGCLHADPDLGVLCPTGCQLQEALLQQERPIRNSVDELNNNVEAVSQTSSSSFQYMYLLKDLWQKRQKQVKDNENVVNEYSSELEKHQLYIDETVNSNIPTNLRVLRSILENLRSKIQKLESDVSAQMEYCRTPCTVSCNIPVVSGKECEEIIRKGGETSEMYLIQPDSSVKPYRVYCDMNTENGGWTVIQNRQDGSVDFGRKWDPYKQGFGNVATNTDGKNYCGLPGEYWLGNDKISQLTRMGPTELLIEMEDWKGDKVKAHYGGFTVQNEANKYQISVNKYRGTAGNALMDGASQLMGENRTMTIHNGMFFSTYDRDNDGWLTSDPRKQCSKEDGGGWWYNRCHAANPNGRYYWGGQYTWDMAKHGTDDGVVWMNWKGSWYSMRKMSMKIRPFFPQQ
# MBD2 DNA inh: MBD2-methylated oligo binding inhibition. 370,000 tested, 0.31% active. inhibition, % at 4.4 µM. Q9UBB5. TR-FRET, MBD2 binding to methylated oligonucleotide; in the data active = inhibition above about 13%
# DDE Tn7 FP inh: disrupts Tn7 cyclic peptide binding to fibrin D-Dimer-E complex | AID 720508 | FP displacement of FITC-Tn7 peptide from fibrin DD(E); 0% = median of compound wells per plate | P02675 | 370,000 tested, 0.13% active | inhibition, % at 8.3 µM;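 active = inhibition above the mean of compounds falling within the control limits plus 3 SD of them, cut at about 14% in these data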;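 note: 0% = plate median of compound wells and 100% = 10 µM Aha-Tn7 peptide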
#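 assay system = human clot-derived fibrin DD(E) complex | quantity = Fibrin-DD(E) at 2 µM final | timing = 10 min preincubation, 3 h with tracer, room temperature | signal = fluorescence polarization | measure = percent inhibition | benchmarks = high control wells with 10 µM unlabelled Aha-Tn7 peptide (full inhibition) | replicates = singlicate testing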
# UHRF1 binding: human UHRF1 methylated DNA binding inhibitors. 370,000 tested, 0.75% active. UHRF1 binding to methylated oligo, TR-FRET. AID 687016. inhibition, % at 4.4 µM. Q96T88; in the data active = inhibition above about 21%;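 note: UHRF1 SRA domain binding a hemimethylated CpG hairpin DNA probe; 0% = median of test compound wells and 100% = reference inhibitor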
# LEDGF integ inh: blocks HIV-1 LEDGF/p75-dependent DNA integration. TR-FRET IN-LEDGF/p75 DNA integration, Eu/Cy5. inhibition, % at 3.7 µM. 370,000 tested, 0.64% active. AID 743269;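 active = inhibition above the screen-wide mean plus 3 SD, cut at about 13% in these data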;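 note: signal is the Cy5 over europium emission ratio at 671 and 618 nm; 0% = plate median of compound wells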
# TDP2 inh: TDP2 (human) inhibition, absorbance primary screen; inhibition, % at 12.8 µM; AID 720702; recombinant TDP2, T5PNP hydrolysis, p-nitrophenol absorbance 415 nm; 370,000 tested, 0.34% active;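 active = inhibition above the mean of all tested compounds plus 3 SD, set per campaign, cut at about 25% in these data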;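 note: 0% = DMSO with enzyme and 100% = buffer with substrate but no TDP2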
#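 System: recombinant human TDP2 / Amount: 120 nM TDP2 per well / Also added: 5 mM T5PNP chromogenic substrate / Doses: 12.8 µM single point, 1% DMSO / Incubation: 2 h at 37 °C / Detection: p-Nitrophenol epi absorbance / Evaluation: % inhibition relative to enzyme-containing and enzyme-free wells / Repeats: singlicate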
# Tn6 DDE ctr: DD(E)-Tn6 binding inhibition, counter-screen; inhibition, % at 8.3 µM; 680 tested, 2% active; shares compounds with DDE Tn6 FP inh; Fibrin DD(E), TRITC-Tn6 fluorescence polarization displacement; 0% = median of compound wells, not DMSO;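 active = inhibition above the mean of test compounds lying between the control limits plus 3 SD of those, cut at about 14% in these data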;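 note: 0% = median of compound wells and 100% = wells with Aha-Tn7 blocking peptide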
# DDE Tn6 confirm: DD(E)-Tn6 binding inhibition, FP confirmation; 680 tested, 10% active; shares compounds with DDE Tn6 FP inh; AID 720631; FP displacement of TRITC-Tn6 peptide from DD(E); 0% = per-plate median of test wells; inhibition, % at 8.3 µM;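 active = inhibition above the mean of compounds lying within the control limits plus 3 SD, cut at about 16% in these data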;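 note: 100% = high control wells holding a competing inhibitor peptide at 10 µM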
# * marks the source's active call; other numbers are inactive results; . = no result shown; + = active, no number. This is a sample that favours compounds with a hit; in the whole collection about 1.9% have one here.
SMILES,DDE Tn6 FP inh,MBD2 DNA inh,DDE Tn7 FP inh,UHRF1 binding,LEDGF integ inh,TDP2 inh,Tn6 DDE ctr,DDE Tn6 confirm
Cc1cc2cc(CNS(=O)(=O)c3ccc4ccccc4c3)ccc2n1C,49.6*,-1.7,-1.6,-3.9,4.2,-3.4,6.2,19.6*
COc1ccc(C2c3ccccc3NC3C2C(=O)N(Cc2ccc(OC)cc2OC)[C@H]3Cc2ccccc2)cc1 (some centres undefined),-0.8,5.1,-3.6,2.0,-2.8,-0.8,.,.
COc1cc2nc(CC(C)C)n(NC(=O)c3ccccc3)c(=O)c2cc1OC,-3.7,-2.9,2.5,1.0,0.0,14.9,.,.
CC(C)(C)OC(=O)/C=C/[C@@H](CCCCl)Sc1ccc(C(C)(C)C)cc1,2.5,-1.1,3.8,-3.6,-2.9,-8.6,.,.
O=C(O)c1cccc(S(=O)(=O)Nc2ccc([N+](=O)[O-])cc2O)c1,9.1,-1.7,1.1,3.7,-1.3,-6.8,.,.
Cc1ccc(COC(=O)c2cccc(S(=O)(=O)N3CCCCC3)c2)cc1,-7.1,-1.9,-2.4,1.1,0.3,8.5,.,.
Nc1[nH]c(C(=O)c2ccc(Cl)cc2)c(-c2ccc(Br)cc2)c1C(=O)NCCc1c[nH]c2ccccc12,-8.7,-2.0,2.5,2.3,3.9,6.2,.,.
CCOC(=O)c1c(C)[nH]c(O)c1C=Nc1ccc(Cl)cc1,31.8*,-6.3,-3.6,-5.4,0.6,5.4,1.8,-2.6
Cc1ccc(C(=O)Cn2nnc(-c3ccccc3-n3cnnn3)n2)cc1,-16.0,0.7,-1.8,5.8,-1.4,-9.1,.,.
O=C(COC(=O)c1cc(-c2cccc3ccccc23)nc2ccccc12)NC1CCS(=O)(=O)C1 (centres undefined),29.8*,-0.8,-4.7,2.1,-6.4,-2.5,5.6,19.7*
O=C(CN1CCN(c2cccc(Cl)c2)CC1)N1CCCC1,0.6,1.6,4.5,0.5,-2.0,-7.7,.,.
CCOCCCn1c(=S)[nH]c2cc(C(=O)NCC(OC)OC)ccc2c1=O,15.7*,-5.2,-3.4,0.4,1.1,-0.6,-7.6,-14.7
COc1ccc(-c2cc(C(=O)Nc3ccccc3)on2)cc1,22.4*,1.1,-2.3,-1.7,2.2,3.8,3.3,-0.6
O=C(Nc1sc2c(c1-c1nc3ccccc3s1)CCNC2)C(F)(F)F,-5.8,-2.4,0.4,-56.6,-2.6,0.7,.,.
Cc1cc(C)c(S(=O)(=O)NCc2ccc3c(c2)cc(C)n3C)c(C)c1,58.9*,-6.0,-2.8,15.8,-0.7,-0.7,-3.6,8.2
COc1ccc(OC)c(NCCN2C(=O)c3ccccc3C2=O)c1,2.5,-4.0,5.6,-3.6,-4.9,1.0,.,.
Cc1cc(C)c2c(N)c(C(=O)Nc3ccccc3Cl)sc2n1,17.6*,5.1,5.8,-1.0,-3.6,3.5,-4.7,-6.5
COc1ccccc1C(=O)COC(=O)C(NC(=O)Cc1ccccc1)C(C)C (centres undefined),+,-4.9,1.5,0.1,3.0,-0.9,-4.5,-14.9
O=C(Nc1ccc2nn(-c3ccccc3)nc2c1)c1ccc(Br)o1,16.8*,1.3,3.4,-1.9,-3.8,-4.6,1.0,-2.8
CC(C)CCN(C)[C@H]1C[C@H]2c3[nH]c4ccccc4c3CCN2C[C@H]1[C@H](C)O,-1.5,1.4,-8.3,2.5,-4.3,-2.4,.,.
O=C1c2ccccc2CCC12N=NCC2c1ccc(Cl)cc1 (centres undefined),17.1*,-3.5,0.9,1.5,1.5,-5.6,-5.5,-11.4
Cc1cc(Br)cn2c(Cc3ccsc3)c(-c3cccc(Cl)c3)nc12,18.1*,-4.2,-1.1,-0.3,4.4,-7.6,10.6,5.7
O=C1N=C(N2CCN(c3ccccc3)CC2)S/C1=C/c1ccco1,16.9*,-0.8,2.9,5.9,0.4,-9.8,9.2,2.1
CCOC(=O)c1csc(NC(=O)C2CCCN(S(=O)(=O)c3ccc(Br)s3)C2)n1 (centres undefined),0.2,-0.7,-6.5,-0.8,4.4,3.6,.,.
NC1=Nc2cccc3cccc1c23,37.9*,-5.3,1.8,-10.7,-1.5,8.6,7.9,45.8*
SMILES,DDE Tn6 FP inh,MBD2 DNA inh,DDE Tn7 FP inh,UHRF1 binding,LEDGF integ inh,TDP2 inh,Tn6 DDE ctr,DDE Tn6 confirm
CC1CN(C(=O)c2ccc(COc3ccccc3Br)o2)CC(C)O1 (centres undefined),21.3*,-1.6,7.6,-0.2,-0.3,-6.4,-1.1,-0.6
CC1(C)CCN2CCC(C)(C)c3c(O)ccc1c32,30.4*,-1.6,8.0,-4.9,0.1,-6.0,2.3,4.1
Cc1cc(CN(C)C(=O)CC2C(=O)NCCN2Cc2ccc(-c3ccccc3)cc2)on1 (centres undefined),15.9*,-8.3,2.1,-3.0,-1.2,1.6,-2.3,-13.8
CCCCNC(=O)C[C@H]1C(=O)N(CCCOC)C2=CCCCC[C@]21C(=O)OC,2.0,2.3,4.1,-3.3,6.0,7.0,.,.
CC(C)c1ccc(Nc2c([N+](=O)[O-])c(=O)n(C)c3ccccc23)cc1,2.3,-1.0,-6.1,-3.1,1.0,-5.2,.,.
Cc1ccc2nc(-c3cccc(Br)c3)c(Cc3ccsc3)n2c1,-3.4,1.2,-0.7,15.5,2.5,-6.5,.,.
O=C(COc1ccc2ccccc2c1)NCCc1ccc2c(c1)OCCO2,17.7*,-0.5,-1.4,1.3,0.6,-10.7,-1.5,-9.9
CC(=O)O[C@@H]1C=C[C@@H](C#Cc2ccc(C(C)(C)C)cc2)O[C@@H]1COC(=O)NCc1ccccc1,0.0,-1.5,-0.5,2.9,0.8,-1.9,.,.
CC(=O)Nc1ccc(S(=O)(=O)NCc2ccc3c(c2)cc(C)n3C)cc1,61.5*,-10.9,-0.6,-0.1,-4.2,-7.7,-6.0,-9.0
CCCn1nnc(NC(=O)/C=C/c2ccco2)n1,6.0,-1.5,-1.9,-1.8,5.8,9.2,.,.
CCn1ccc(=N)cc1,19.9*,-2.2,4.8,5.0,-0.8,0.0,3.3,-7.6
Cc1cc(NC(=O)CSc2ncnc3sccc23)no1,-7.0,3.4,-0.8,-1.0,-0.2,5.4,.,.
